pIC50: −log10 of the molar value.

One data set has as its target Cytochrome P450 3A4 (Homo sapiens, UniProt P08684). Briefly: Induction of CYP3A4 in human hepatocytes. The data set is classed as ADME, cell-based, Hepatocyte. A digest of the protocol:
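Cryopreserved hepatocytes from 3 human donors were cultured on collagen for 3 days, then dosed daily in fresh medium with 1, 10 or 100 μM compound, vehicle, or rifampin as positive control. CYP3A4 activity was read 24 h after the last dose using testosterone as probe substrate, analysed by LC/MS/MS. Induction is expressed as % of positive control; >40% in any donor counts as a potential inducer.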

Data set [1] can be described thus: Tmax in beagle dog at 30 mg/kg, po. It counts as ADME, organism-based, Canis lupus familiaris. Set-up: dose 30 mg/kg, route oral. To be noted: in vivo. A digest of the protocol: (§1)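 Beagles (n = 3) were given an oral emulsion in 30% Labrafil. Blood was collected at 0, 5, 15 and 30 min and at 1, 2, 4, 8 and 24 h. Bioavailability was derived relative to IV dosing.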

For another data set, the system named is Canis familiaris. Put plainly: Oral bioavailability in beagle dog at 30 mg/kg. It counts as ADME, organism-based, Canis lupus familiaris. As to conditions: in vivo. A digest of the protocol: as §1
Data set [2] is described as follows: AUClast in CD1 mouse at 10 mg/kg, iv. The data set is classed as ADME, organism-based. Details: time 0 - last, dose 10 mg/kg, route intravenous. To be noted: plasma. A digest of the protocol:
(§2)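 CD1 mice (n = 3 per compound) given 10 mg/kg as a single tail-vein injection in a pH 7.0 solution of 10% ethanol plus PEG400 (some compounds also with 10% DMSO). Blood was sampled at 0, 5, 15 and 30 min and 1, 2, 4, 8 and 24 h. Parameters were derived from the plasma concentration–time profiles.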

Data set [3] in a line: Terminal half life in beagle dog at 30 mg/kg, po. Details: dose 30 mg/kg, route oral. To be noted: in vivo, read-out: beta t1/2 (converted). The data set is classed as ADME, organism-based, Canis lupus familiaris. In outline:
as §1

The nature of data set [4]: Terminal half life in Sprague-Dawley rat at 50 mg/kg, po. The data set is classed as ADME, organism-based. Set-up: dose 50 mg/kg, route oral. To be noted: in vivo, read-out: beta t1/2 (converted). A digest of the protocol:
(§3)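 Sprague–Dawley rats (n = 3) were dosed orally with an emulsion in 30% Labrafil. Blood was sampled from 0 to 24 h (0, 5, 15, 30 min; 1, 2, 4, 8, 24 h). Bioavailability was derived against the IV arm.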

For another data set, the target named is Cytochrome P450 2C9 (Homo sapiens, UniProt P11712). Put plainly: Inhibition of CYP2C9 (unknown origin). The data set is classed as ADME.
Data set [5] has as its system Mus musculus. Put plainly: Total unbound Cmax in CD1 mouse at 50 mg/kg, po. Set-up: dose 50 mg/kg, route oral. As to conditions: in vivo. The data set is classed as ADME, organism-based.
Data set [6] can be described thus: Metabolic stability in mouse liver microsomes assessed as compound remaining at 2 uM measured at 1 hr. The data set is classed as ADME, Microsome. To be noted: read-out: Stability. A digest of the protocol:
(§4)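 Liver microsomes (human, or male monkey, dog, rat or mouse) at 0.5 mg/mL final with 2 µM compound, 5 mM MgCl2 and 5 mM PBS. The reaction was started with 1 mM NADPH and run at 37 °C. Verapamil was the positive control; water replaced NADPH in the negative control. Read-out was percent parent remaining at 1 h.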

In data set [7] the test system is Rattus norvegicus. Put plainly: Total unbound Cmax in Sprague-Dawley rat at 50 mg/kg, po. It counts as ADME, organism-based. Set-up: dose 50 mg/kg, route oral. As to conditions: in vivo. A digest of the protocol: as §3
A short description of data set [8]: Volume of distribution at steady state in CD1 mouse at 10 mg/kg, iv. Set-up: dose 10 mg/kg, route intravenous. The data set is classed as ADME, organism-based. As to conditions: in vivo, read-out: Vdss. A digest of the protocol:
as §2

Data set [9] can be described thus: Terminal half life in CD1 mouse at 50 mg/kg, po. The data set is classed as ADME, organism-based. Details: dose 50 mg/kg, route oral. As to conditions: in vivo, read-out: beta t1/2 (converted). A digest of the protocol:
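CD1 mice (n = 3 per compound) were dosed orally at 50 mg/kg as an aqueous emulsion in 30% Labrafil. Blood was drawn at 0, 5, 15 and 30 min and 1, 2, 4, 8 and 24 h. Bioavailability and other parameters were calculated from the plasma profiles and compared against the intravenous arm.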

Data set [10] can be described thus: Metabolic stability in dog liver microsomes assessed as compound remaining at 2 uM measured at 1 hr. The data set is classed as ADME, Canis lupus familiaris, Microsome. As to conditions: read-out: Stability. A digest of the protocol:
as §4
(Liver microsomes are a subcellular fraction often used to study metabolism.)

A further data set relates to Caco-2. Briefly: Apparent permeability from apical to basolateral side of human Caco2 cells. It counts as ADME, cell-based. A digest of the protocol: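 Caco-2 monolayer permeability measured in the apical-to-basolateral direction and reported as Papp (10−6 cm/s); the efflux ratio was also determined.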
(Caco-2 monolayers are a common model of the intestinal barrier.)

Another data set has as its system C2C12. Briefly: Cytotoxicity against mouse C2C12 cells assessed as cell viability at 0.01 to 100 ug/mL after 24 hrs by MTT assay. The data set is classed as cell-based. To be noted: c2c12, 24 h. In outline:
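MTT viability run on C2C12 cells grown and treated alongside the NF-κB reporter plates, with drug at 0.01–100 µg/ml and DMSO vehicle. Viability is expressed as percent of untreated cells. A one-way repeated-measures ANOVA tested for a concentration effect.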

Data set [11] deals with T1, Glucocorticoid receptor (Mus musculus) (UniProt P06537).
T1 sequence (whole entry): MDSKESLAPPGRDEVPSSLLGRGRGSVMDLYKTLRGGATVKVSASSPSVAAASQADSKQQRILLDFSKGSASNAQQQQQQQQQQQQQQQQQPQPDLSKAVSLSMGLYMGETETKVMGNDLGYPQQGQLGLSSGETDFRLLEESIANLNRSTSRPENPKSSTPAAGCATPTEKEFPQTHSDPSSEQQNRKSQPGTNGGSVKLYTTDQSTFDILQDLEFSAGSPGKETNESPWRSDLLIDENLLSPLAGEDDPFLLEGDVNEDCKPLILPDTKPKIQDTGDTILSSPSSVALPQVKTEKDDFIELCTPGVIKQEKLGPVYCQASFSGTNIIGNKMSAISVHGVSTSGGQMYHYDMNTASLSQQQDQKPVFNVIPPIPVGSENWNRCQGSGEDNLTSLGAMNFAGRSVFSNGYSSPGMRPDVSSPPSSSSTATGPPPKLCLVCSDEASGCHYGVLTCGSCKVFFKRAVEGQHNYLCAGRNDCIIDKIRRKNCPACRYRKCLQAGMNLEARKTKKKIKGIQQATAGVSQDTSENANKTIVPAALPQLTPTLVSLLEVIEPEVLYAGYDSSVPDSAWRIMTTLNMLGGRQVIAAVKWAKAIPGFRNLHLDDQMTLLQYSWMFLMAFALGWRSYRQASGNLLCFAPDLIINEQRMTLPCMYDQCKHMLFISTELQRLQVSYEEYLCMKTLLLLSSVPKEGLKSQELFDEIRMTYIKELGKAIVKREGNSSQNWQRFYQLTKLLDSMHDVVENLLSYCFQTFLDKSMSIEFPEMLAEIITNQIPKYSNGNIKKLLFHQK
Briefly: Induction of glucocorticoid receptor nuclear translocation in mouse C2C12 cells at 1 x 10^-5 to 1.69 x 10^-10 M by chemiluminescence assay relative to control. The data set is classed as cell-based. In outline:
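GR nuclear translocation measured by DiscoveRx in PathHunter cells using enzyme-fragment complementation. ProLink-tagged GR recruits a nuclear steroid receptor co-activator peptide fused to the enzyme acceptor, giving a chemiluminescent signal.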

The subject of data set [12] is Mus musculus. Briefly: Total unbound AUC (0 to infinity) in CD1 mouse at 10 mg/kg, iv. The data set is classed as ADME, organism-based. Details: dose 10 mg/kg, route intravenous. To be noted: in vivo.
Data set [13] has as its system Rattus norvegicus. Put plainly: Total unbound AUC (0 to infinity) in Sprague-Dawley rat at 50 mg/kg, po. To be noted: in vivo. The data set is classed as ADME, organism-based. Set-up: dose 50 mg/kg, route oral. A digest of the protocol: as §3

Cytochrome P450 2C9, sequence (P11712 whole entry): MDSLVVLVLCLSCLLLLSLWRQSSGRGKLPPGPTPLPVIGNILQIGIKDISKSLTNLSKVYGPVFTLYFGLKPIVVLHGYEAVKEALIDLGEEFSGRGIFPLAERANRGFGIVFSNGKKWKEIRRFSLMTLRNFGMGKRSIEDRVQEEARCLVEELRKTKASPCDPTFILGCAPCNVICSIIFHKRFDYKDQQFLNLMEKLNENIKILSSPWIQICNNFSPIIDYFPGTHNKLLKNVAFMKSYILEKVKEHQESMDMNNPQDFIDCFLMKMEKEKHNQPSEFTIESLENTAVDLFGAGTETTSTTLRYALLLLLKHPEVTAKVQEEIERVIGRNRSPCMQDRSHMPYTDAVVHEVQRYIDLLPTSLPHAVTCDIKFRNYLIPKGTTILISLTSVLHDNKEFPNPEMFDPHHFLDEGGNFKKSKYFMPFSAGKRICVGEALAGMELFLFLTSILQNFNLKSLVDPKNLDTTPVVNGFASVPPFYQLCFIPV
Cytochrome P450 3A4, sequence (P08684 whole entry): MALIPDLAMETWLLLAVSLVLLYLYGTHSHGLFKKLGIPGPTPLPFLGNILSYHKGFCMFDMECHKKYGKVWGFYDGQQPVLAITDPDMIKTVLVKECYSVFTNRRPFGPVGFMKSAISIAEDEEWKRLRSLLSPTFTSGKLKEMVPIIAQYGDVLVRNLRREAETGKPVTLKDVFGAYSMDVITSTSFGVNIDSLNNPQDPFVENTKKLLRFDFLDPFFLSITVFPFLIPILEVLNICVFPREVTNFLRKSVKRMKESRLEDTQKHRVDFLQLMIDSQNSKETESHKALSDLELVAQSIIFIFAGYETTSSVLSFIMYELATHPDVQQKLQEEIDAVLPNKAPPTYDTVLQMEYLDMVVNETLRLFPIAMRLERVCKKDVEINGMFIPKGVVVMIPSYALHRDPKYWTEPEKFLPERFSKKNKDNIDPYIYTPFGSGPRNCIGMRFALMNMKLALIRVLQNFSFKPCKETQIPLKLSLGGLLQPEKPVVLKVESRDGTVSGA

For `C[C@@H]1C[C@H]2[C@@H]3CCC4=CC(=O)C=C[C@]4(C)C3=CC[C@]2(C)[C@@]1(O)C(=O)CO` [VAMOROLONE], the Activity at Cytochrome P450 3A4 was 24%; in the data set with C2C12, “Non-toxic”; in data set [11], 80.4%. The time of peak concentration (Tmax) in data set [1] is 6 h. Also, the F in the data set on Canis familiaris was 53.2%. Moreover, in data set [2], the area under the curve AUC(0-t) was found to be 8.84 µg·h/mL. The half-life was 2.25 h in data set [3], 2.29 h in data set [4] and 0.678 h in [9]. This molecule also showed a pIC50 at Cytochrome P450 2C9 of under 4.30. Moreover, the fCmax with Mus musculus [5] turned out to be 6787 ng/mL; in the data set with Rattus norvegicus [7], 2543 ng/mL. For the same molecule, the figures for the remaining at 1 h, 2 µM in [6] and in [10] were 88.8% and 92.5%, respectively. Also, the Vd in [8] is 0.757 L/kg. In addition, the Papp in the data set on Caco-2 was determined as 112 nm/s. The results for the fAUC with Mus musculus [12] and in the data set with Rattus norvegicus [13] were 8.842 µg·h/mL and 19.937 µg·h/mL, respectively.

The term Tmax denotes the time from dosing to the highest level. The AUC(0-t) is exposure summed from dosing to a finite time, without extrapolation to infinity. Lower therefore signals less exposure. Broadly, the pIC50 is the IC50 on a negative log10 scale, so that one unit is a factor of ten. Lower therefore signals a high IC50. The term Papp denotes the rate of passage across a membrane or cell layer, normalised by area and donor concentration.

(Values after ChEMBL document CHEMBL2346557 (Bioorg Med Chem, 2013).)
